Measurements: ChEMBL document CHEMBL1250478 (J Med Chem, 2010)
The source made the active and inactive calls. No cut-off for these calls is given here.

Columns and labels:
Heme = test: Binding affinity to heme after 4 hrs by equilibrium binding assay
In short: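 Heme stock in NaOH, diluted to 5 µM in 100 mM phosphate buffer pH 5.7 and equilibrated 4 h. Optical titration by successive addition of compound, with pH held within ±0.05. Apparent dissociation constants from nonlinear least-squares fitting, assuming 2:1 heme:drug stoichiometry.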

[1] = Inhibition of beta-hematin formation after 24 hrs; format: functional
In short: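 40 µM heme in 0.67 M sodium acetate pH 4.8 with 0.0005 g/L Tween20, compound at 0–1000 µM. Incubated 24 h at 37 °C in the dark, then read at 415/630 nm. IC50 taken as (Dmax − Dinitial)/2. Duplicate assays, run twice.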

[2] = Therapeutic index, ratio of IC50 for mice (Mus musculus) spleen lymphocytes to IC50 for chloroquine-resistant Plasmodium falciparum Dd2; format: tissue-based; conditions: read-out: Ratio IC50
Plasmodium falciparum [3] = test: Ratio of compound IC50 to chloroquine IC50 for chloroquine-resistant Plasmodium falciparum 7G8; format: functional
Plasmodium falciparum [4] = test: Ratio of compound IC50 to chloroquine IC50 for chloroquine-resistant Plasmodium falciparum Dd2; format: functional
Plasmodium falciparum [5] = test: Ratio of compound IC50 to chloroquine IC50 for chloroquine-sensitive Plasmodium falciparum D6; format: functional
Plasmodium berghei [6] = test: Antiplasmodial activity against Plasmodium berghei infected in NMRI mice (Mus musculus) assessed as parasitaemia level at 30 mg/kg, perorally administered as single dose measured after 3 days relative to control; format: functional; conditions: route oral
In short: (§1)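 P. berghei blood diluted in saline to 10^8 parasitized erythrocytes/mL; 0.2 mL given i.v. to groups of 3 female NMRI mice (controls 5). Compounds dosed at 10 ml/kg either once on day 1 (oral gavage or subcutaneous) or orally at 4, 24, 48, 72 h post-infection. Parasitemia read by FACS on 100,000 RBCs from tail blood on day 3 (single dose) or day 4 (quadruple dose). Activity = % reduction versus control mean. Survival monitored to 30 days.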

Plasmodium berghei [7] = test: Antiplasmodial activity against Plasmodium berghei infected in NMRI mice (Mus musculus) assessed as survival rate at 30 mg/kg, perorally administered as single dose; format: functional; conditions: route oral; in short: as §1
Plasmodium berghei [8] = test: Antiplasmodial activity against Plasmodium berghei infected in NMRI mice (Mus musculus) assessed as survival rate at 30 mg/kg, perorally administered as 4 consecutive doses measured post last dose; format: functional; conditions: route oral; in short: as §1
Plasmodium berghei [9] = test: Antiplasmodial activity against Plasmodium berghei infected in NMRI mice (Mus musculus) assessed as parasitaemia level at 30 mg/kg, perorally administered as 4 consecutive doses measured after 3 days post last dose relative to control; format: functional; conditions: route oral; in short: as §1
Plasmodium berghei [10] = test: Antiplasmodial activity against Plasmodium berghei infected in NMRI mice (Mus musculus) assessed as survival rate at 30 mg/kg, subcutaneously administered as single dose; format: functional; conditions: route subcutaneous; in short: as §1
Plasmodium berghei [11] = test: Antiplasmodial activity against Plasmodium berghei infected in NMRI mice (Mus musculus) assessed as parasitaemia level at 30 mg/kg, subcutaneously after 3 days relative to control; format: functional; conditions: route subcutaneous; in short: as §1
[12] = Drug level in chloroquine-sensitive Plasmodium falciparum Dd2 digestive vacuole assessed as ratio of drug level in vacuole to medium at 5 uM after 1 hr; format: ADME; conditions: plasmodium falciparum dd2, 1 h, in the assay text read “chloroquine-resistant” for “chloroquine-sensitive”
In short: (§2)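 Sorbitol-synchronized mature trophozoites (about 10% parasitemia) in 5 mL complete medium, drug at about 5 µM initial medium concentration. Medium sampled over time and analyzed by C18 HPLC. NH4Cl (10 mM) added 10 min before sampling to release accumulated drug; uptake is the difference from the 1 h level. DV concentration assumes 6 × 10^7 PRBCs and a 4 fL DV. Accumulation ratio is DV/medium concentration.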

Plasmodium falciparum [13] = test: Antiplasmodial activity against chloroquine-sensitive Plasmodium falciparum D6 early trophozoites infected in NMRI mice (Mus musculus) RBC assessed as inhibition of hemozoin formation at 100 nM after 24 hrs by microscopic analysis; format: functional, organism-based
In short: (§3)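 Ring-stage D6 parasites synchronized with 5% sorbitol, suspended at 1% hematocrit and drug added from 1 mM stock. Incubated 24 h at 37 °C under 5% O2/5% CO2/90% N2 alongside a no-drug control. Giemsa-stained smears were used for parasitemia and for microscopic examination of hemozoin and parasite morphology.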

Plasmodium falciparum [14] = test: Inhibition of hemozoin formation in early trophozoites of chloroquine-sensitive Plasmodium falciparum D6 infected in RBC assessed as enlarged digestive vacuole at 100 nM after 24 hrs by microscopic analysis; format: functional, organism-based; in short: as §3
[15] = Drug level in NMRI mice (Mus musculus) erythrocytes infected with chloroquine-sensitive Plasmodium falciparum D6 after 1 hr; format: ADME, cell-based; conditions: erythrocyte; in short: as §2
[16] = Drug level in chloroquine-sensitive Plasmodium falciparum D6 digestive vacuole after 1 hr; format: ADME; conditions: plasmodium falciparum d6, 1 h; in short: as §2
[17] = Drug level in chloroquine-sensitive Plasmodium falciparum D6 digestive vacuole assessed as ratio of drug level in vacuole to medium at 5 uM after 1 hr; format: ADME; conditions: plasmodium falciparum d6, 1 h; in short: as §2
[18] = Drug level in erythrocytes infected with chloroquine-resistant Plasmodium falciparum Dd2 after 1 hr; conditions: erythrocyte
Plasmodium falciparum [19] = test: Antiplasmodial activity against chloroquine-resistant Plasmodium falciparum Dd2 early trophozoites infected in NMRI mice (Mus musculus) RBC assessed as inhibition of hemozoin formation at 100 nM after 24 hrs by microscopic analysis; format: functional, organism-based
In short: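 D6 and Dd2 cultures synchronized to ring stage with 5% sorbitol, suspended at 1% hematocrit and exposed to drug (from 1 mM stock) for 24 h at 37 °C under 5% O2/5% CO2/90% N2. Giemsa-stained smears examined by microscopy for hemozoin, parasitemia and parasite morphology.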

Plasmodium falciparum [20] = test: Antiplasmodial activity against synchronized chloroquine-sensitive Plasmodium falciparum D6 infected in NMRI mice (Mus musculus) RBC assessed as inhibition of hemozoin formation at 1000 nM after 24 hrs by colorimetric analysis; format: functional, organism-based
In short: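 D6 cultures synchronized with sorbitol, held at 1% hematocrit, drug-treated 24 h at 37 °C. Parasites freeze-thawed, then lysed 30 min at 37 °C in saponin/Triton X-100 buffer. Hemozoin pelleted at 215,000 g, washed with acetone and PBS, dissolved 2 h in 0.2 N NaOH. Heme read at A400 (ε 91,000 cm-1M-1) and expressed per parasitized erythrocyte. A 0 h culture gave the baseline.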

Plasmodium falciparum [21] = test: Antiplasmodial activity against synchronized chloroquine-resistant Plasmodium falciparum Dd2 infected in NMRI mice (Mus musculus) RBC assessed as inhibition of hemozoin formation at 1000 nM after 24 hrs by colorimetric analysis; format: functional, organism-based
In short: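 Sorbitol-synchronized D6 and Dd2 cultures at 1% hematocrit were drug-treated for 24 h at 37 °C. Parasites were freed by freeze-thaw and saponin/Triton lysis buffer (37 °C, 30 min). Hemozoin was pelleted at 215,000 g, washed with acetone and PBS, then dissolved in 0.2 N NaOH. Heme was quantified by A400 (ε 91,000 cm-1M-1) per parasitized erythrocyte. Baseline was taken from 0 h culture.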

[22] = Solubility of the compound; format: physicochemical

| SMILES | Kd (Heme) | selectivity ratio [2] | Ratio IC50 (Plasmodium falciparum [3]) | Ratio IC50 (Plasmodium falciparum [4]) | Ratio IC50 (Plasmodium falciparum [5]) | also measured |
| --- | --- | --- | --- | --- | --- | --- |
| Clc1ccc2c(NCCCN3CCN(C(c4ccccc4)c4ccccc4)CC3)ccnc2c1 | 3 µM | 423 | 11 | 2.6 | 1.9 | IC50 [1]: 3.5 µM |
| Clc1ccc(C(c2ccccc2)N2CCCN(CCCNc3ccnc4cc(Cl)ccc34)CC2)cc1 (stereo not drawn) | – | 158 | 22 | 5.7 | 6.6 | – |
| Clc1ccc(C(c2ccccc2)N2CCN(CCNc3ccnc4cc(Cl)ccc34)CC2)cc1 (stereo not drawn) | – | 700 | 10 | 2 | 2.6 | – |
| Clc1ccc2c(NCCCCN3CCN(C(c4ccccc4)c4ccccc4)CC3)ccnc2c1 | – | 846 | 7.2 | 1.3 | 1.3 | – |
| Clc1ccc2c(NCCCN3CCCN(C(c4ccccc4)c4ccccc4)CC3)ccnc2c1 | – | 171 | 15 | 4.1 | 4.8 | – |
| Clc1ccc(C(c2ccccc2)N2CCN(CCCNc3ccnc4cc(Cl)ccc34)CC2)cc1 (stereo not drawn) | – | 229 | 12 | 3.5 | 3.2 | – |
| Fc1ccc(C(c2ccc(F)cc2)N2CCN(CCCNc3ccnc4cc(Cl)ccc34)CC2)cc1 | – | 1710 | 34 | 2.4 | 2 | – |
| OCCN1CCN(C(c2ccccc2)c2ccccc2)CC1 | – | > 50 | >2500 | >2500 | >2500 | – |
| Clc1ccc2c(NCCN3CCN(C(c4ccccc4)c4ccccc4)CC3)ccnc2c1 | 3.3 µM | 528 | 4.3 | 3.6 | 1 | IC50 [1]: 2.5 µM; Activity (Plasmodium berghei [6]): >99.9%; Survival (Plasmodium berghei [7]): 8 days; Survival (Plasmodium berghei [8]): 16 days; Activity (Plasmodium berghei [9]): >99.9%; Survival (Plasmodium berghei [10]): 3 days; Activity (Plasmodium berghei [11]): <40% |
| Clc1ccc2c(NCCN3CCCN(C4c5ccccc5-c5ccccc54)CC3)ccnc2c1 | – | 260 | 41 | 9.6 | 9.2 | – |
| Clc1ccc2c(NCCCN3CCN(C4C5CC6CC(C5)CC4C6)CC3)ccnc2c1 (stereo not drawn) | 2.5 µM | 69400 | 10 | 1.8 | 0.8 | IC50 [1]: 14 µM |
| CN(CCCN1c2ccccc2CCc2ccccc21)CCNc1ccnc2cc(Cl)ccc12 | 7.3 µM | 269 | 21 | 5.2 | 3.6 | IC50 [1]: 10 µM |
| Clc1ccc2c(NCCCN3CCN(CC(c4ccccc4)c4ccccc4)CC3)ccnc2c1 | – | 6970 | 3.4 | 3.3 | 0.5 | – |
| CN(CCCNc1ccnc2cc(Cl)ccc12)CCCN1c2ccccc2CCc2ccccc21 | 8.6 µM | 132 | 4 | 5.3 | 2.9 | Ratio [12]: 38000; IC50 [1]: 9 µM; inhibition (Plasmodium falciparum [13]): inactive; inhibition (Plasmodium falciparum [14]): Active; Activity (Plasmodium berghei [6]): <40%; Survival (Plasmodium berghei [7]): 3 days; Drug uptake [15]: 1.6 ×10⁻⁸ mol; Survival (Plasmodium berghei [8]): 8 days; Activity (Plasmodium berghei [9]): 96%; Survival (Plasmodium berghei [10]): 7 days; Activity (Plasmodium berghei [11]): 92%; Drug uptake [16]: 65000 µM; Ratio [17]: 32000; Drug uptake [18]: 1.8 ×10⁻⁸ mol |
| Clc1ccc2c(NCCCN3CCNCC3)ccnc2c1 | – | 3380 | – | 6.8 | 4.3 | – |
| Clc1ccc2c(NCCCN3CCCN(C4c5ccccc5-c5ccccc54)CC3)ccnc2c1 | – | 167 | 56 | 15 | 21 | – |
| CCN(CC)CCCC(C)Nc1ccnc2cc(Cl)ccc12 (stereo not drawn) [CHLOROQUINE] | – | – | – | – | – | inhibition (Plasmodium falciparum [19]): inactive; inhibition (Plasmodium falciparum [13]): inactive; inhibition (Plasmodium falciparum [20]): Active; inhibition (Plasmodium falciparum [21]): Active; Survival (Plasmodium berghei [7]): 9 days; Drug uptake [15]: 0.7 ×10⁻⁸ mol; Survival (Plasmodium berghei [8]): 23 days; Survival (Plasmodium berghei [10]): 10 days; Drug uptake [18]: 0.5 ×10⁻⁸ mol |
| Clc1ccc2c(NCCCN3CCN(C(c4ccccc4)(c4ccccc4)c4ccccc4)CC3)ccnc2c1 | 5.4 µM | 13600 | 10 | 4.2 | 2 | solubility [22]: Insoluble; Activity (Plasmodium berghei [6]): 99.7%; Survival (Plasmodium berghei [7]): 7 days; Survival (Plasmodium berghei [8]): 20 days; Activity (Plasmodium berghei [9]): >99.9%; Survival (Plasmodium berghei [10]): 3 days; Activity (Plasmodium berghei [11]): <40% |
